The data set has as its system MS2 coat protein. The experiment in a line: apparent Kd, MS2 coat protein; higher = weaker binding; RNA-MaP array; FMN 200 µM where present. The gist of the method: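 Binding was read on Illumina sequencing-chip clusters where stalled E. coli RNA polymerase had transcribed each design. A titration of SNAP-549-labelled MS2 coat protein began at 0.7 or 1.5 nM and doubled to 3 µM, once without ligand and once with constant ligand, in 100 mM Tris-HCl pH 7.5, 80 mM KCl, 4 mM MgCl2, BSA, DTT, yeast tRNA and Tween-20. The apparent Kd is the median of filtered per-cluster binding-curve fits, based on green signal normalised to red-channel RNA signal and control-cluster median Fmax.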

The mark [1] stands for this setting: designed as: ON switch for flavin mononucleotide, no ligand.
The mark [2] stands for this setting: ligand present: flavin mononucleotide, designed as: ON switch for flavin mononucleotide.
[3] abbreviates: designed as: OFF switch for flavin mononucleotide, no ligand.
Setting [4] is: ligand present: flavin mononucleotide, designed as: OFF switch for flavin mononucleotide.

A word on the apparent Kd: it is the concentration giving half-maximal binding under the conditions of the assay.

For “UUGGACGUCGUAGGAUAUGUAGGAUAUUCCUACAUGAGGAUCACCCAUGUUGACAUAGAAGAAGGACAGAAGGACGAUGUCCAU”, the “apparent Kd” value came out at 88.3 nM under setting [1] and 4.86 nM under setting [2].

Take “UGUUGUAUUACAGGAUAUCUAUUAUGUUUAUUUAGAGAAGGGUAUUCACAUGAGGAUCACCCAUGUAUAUACGAGGAAGUUGUG”: the “apparent Kd” value came to 54.8 nM under setting [1] and 56.2 nM under setting [2].

Turning to “AACAGUACAGGAUAUACAUGAGGAUCACCCAUGUGAGAAACCACUGGCGUACCAGAAAGUAGAAGGGUACUGGA”, the “apparent Kd” value came out at 79.7 nM under setting [3] and 97.8 nM under setting [4].

On to “UUAUACAUUCGAGGAUAUCGGAGAGAAAUCAUUCGAGAAGGCGAUUCAUGAUGUAUUAUCCUGGACAUGAGGAUCACCCAUGUA”, for which the “apparent Kd” value runs as follows: under setting [1], 79.7 nM; under setting [2], 68.5 nM.

With “GGUUACAAGUAAGGAUAUGUAUAUGAAACAUAUACAGAAGGUACAUGAGGAUCACCCAUGUUCUUGCAAAGCGAAUAUGUAACC”, the “apparent Kd” value under setting [3] was found to be 15.1 nM and the “apparent Kd” value under setting [4] is 18.6 nM.

“CUGAUGUGAGGAUAUCGGGCUACAGGCCUGCUGCUAGCAAACGAGAAGGCACAUGAGGAUCACCCAUGUGAUAG”: the “apparent Kd” value by setting is: under setting [3], 15.9 nM; under setting [4], 35.1 nM.

For the sequence “AAGAAACAUGAGGAUCACCCAUGUCACCUCACACGAGGAUAUCUGAAUCGAUUAGAUUACGGAGAAGGCGUGAGAA”, the “apparent Kd” value runs as follows: under setting [1], 30.2 nM; under setting [2], 18.3 nM.

For the sequence “AUAAUGUGAGGAUAUCAGUCGUACAGCUUCGGCUGUACGACUGAGAAGGCACAUGAGGAUCACCCAUGUGGUCA”, the “apparent Kd” value worked out at 499 nM under setting [3] and 84.2 nM under setting [4].

For the sequence “UUUUGGCAUGUAGGAUAUGGGUCCGAUUAGGAUUUAGAAGGACAUGAGGAUCACCCAUGUGCAUUUAAUUGGUCUUUAUUUUUU”, the “apparent Kd” value by setting is: under setting [3], 64.1 nM; under setting [4], 85.6 nM.

On to “GAGCAGGAAGGAUAUACAUGAGGAUCACCCAUGUACCAUCAAGGCUUUGAUUUUCACGGUAGAAGGUCCCAAUA”, for which the “apparent Kd” value came to 40.3 nM under setting [3] and 51.4 nM under setting [4].

In the case of “UUUAAGUCAGGAUAUCGUUAAUUUAAUUAAUUAUUUUAAUUCGAGAAGGGACAUGAGGAUCACCCAUGUAAUUU”, the “apparent Kd” value runs as follows: under setting [3], 36.8 nM; under setting [4], 60.2 nM.

As for “UAGGUGUGAGGAUAUGGUAAAGAUAAGAUGAUGAAAGAACUCCAGAAGGCACAUGAGGAUCACCCAUGUAGAUG”, the “apparent Kd” value turned out to be 28 nM under setting [3] and 70.8 nM under setting [4].

Regarding “AAGCUGCGCCAGAAGGGACCGACAUGAGGAUCACCCAUGUCCACAAGAGUCAGGAUAUGGCGUGGAGGCUCGUUUAAGUCCAGG”, the “apparent Kd” value is, setting by setting: under setting [1], 11.1 nM; under setting [2], 5.19 nM.

Regarding “UGUGUGUCAGGAUAUCGCGCGCGCGCGGAAAUGUGUGUGUGUGAGAAGGGACAUGAGGAUCACCCAUGUGCGCG”, the “apparent Kd” value under setting [3] came to 115 nM and the “apparent Kd” value under setting [4] stood at 263 nM.

As to “UGUCUUUGCACAGGAUAUCAUACAUGAGGAUCACCCAUGUCUAUAAAACAAUGAGAAGGGUGCGUGAUGUGGGCUGCUAUAGCG”, the “apparent Kd” value under setting [1] worked out at 24.7 nM and the “apparent Kd” value under setting [2] was found to be 8.3 nM.

For “CCAUCAGCGAACGAUACGGUUGGACAUGAGGAUCACCCAUGUAGAAGGACAGGAGAAUAACGGCUGUAGGAUAUACAUUUAGUG”, the “apparent Kd” value was determined as 40.7 nM under setting [3] and 33.9 nM under setting [4].

In the case of “AGAUUUGUACAUGAGGAUCACCCAUGUUAAUAGGUGGUAGUCAGAAGGCAUUGAUAGAGUUUUAAUGAGGAUAUGAAUAUACAG”, the “apparent Kd” value came to 267 nM under setting [1] and 126 nM under setting [2].

For “AUCAGCUUGACAGGAUAUACAUGUCAGCGAAAGCUGACAAUCUUAAUAACAUGAGGAUCACCCAUGUAGAAGGGUCGAGCUGAU”, the “apparent Kd” value reads like this: under setting [3], 18.1 nM; under setting [4], 32.4 nM.

Take “UGGUACUAGGGAGGAUAUGGGAAGAUACAUGAGGAUCACCCAUGUUUAAGAAUGCCGAGAGGCAACUAGAAGGCCCUACUACCU”: the “apparent Kd” value worked out at 294 nM under setting [1] and 20.6 nM under setting [2].

“AAAACUUCAGAGAAGGACCCAUCGGCGAGAUGGGUAGGAUAUCUGACUUGAGGUGUCCUGACAUGAGGAUCACCCAUGUAUAAA”: the “apparent Kd” value under setting [3] stood at 418 nM and the “apparent Kd” value under setting [4] worked out at 61.4 nM.

As for “CCUCUACAUGAGGAUCACCCAUGUGAGGAUAUGUGAGGCGCGCUCGAUGAGCGCACCGAUAGAAGGCAUGUGGU”, the “apparent Kd” value turned out to be 25.8 nM under setting [3] and 70.5 nM under setting [4].

As for “GGAGGGCCUCGAGGAUAUCGCUGCGGUCGUCUGACAUGAGGAUCACCCAUGUGAGAAGGCGAGGCUACUGACUAUGCCCGUUAU”, the “apparent Kd” value under setting [3] amounted to 27.9 nM and the “apparent Kd” value under setting [4] is 275 nM.

Regarding “GCAGCAAUCUUUAACAUGAGGAUCACCCAUGUCGAGAGAUAUGAGGAUAUGCAUCUGAAGAAGAUGCAGAAGGCAUUGUGCUGC”, the “apparent Kd” value runs as follows: under setting [1], 6.26 nM; under setting [2], 5 nM.

On to “AAGGUGUUAGGAUAUCGUAGUUUGUGGCAGACGGGAUUUUGCGAGAAGGAACAUGAGGAUCACCCAUGUCGGAU”, for which the “apparent Kd” value runs as follows: under setting [3], 28.4 nM; under setting [4], 28.2 nM.

In the case of “GGAAAUCAUGUAGGAUAUGCAUGGCGAAGCUACGCAGAAGGACAUGAGGAUCACCCAUGUUAUAGCGUCCGAGUAAGGAUGCAA”, the “apparent Kd” value under setting [3] was 42.1 nM and the “apparent Kd” value under setting [4] was 123 nM.

Consider “CCCGACCUGAAGUCGAUACGGAGGAGAAGGCGCCUCCUGGGUCCACAUGAGGAUCACCCAUGUGGCGAGGAUAUCCUCAGUUUU”, for which the “apparent Kd” value was determined as 11.8 nM under setting [3] and 73.7 nM under setting [4].

Regarding “ACGAUACAUGAGGAUCACCCAUGUUAGGAUAUACGCAUGCAUGCAUGCAUGCAUGCAAGUAGAAGGAACCAUGC”, the “apparent Kd” value reads like this: under setting [3], 27.5 nM; under setting [4], 26.8 nM.

For the sequence “GCAGCUAAUAUUAUACAUGAGGAUCACCCAUGUUACAUGAGUAAGGAUAUUGAUGAUUAUAUAAACAAGAAGGUACGAAGCUGC”, the “apparent Kd” value was determined as 14.9 nM under setting [1] and 7.85 nM under setting [2].

As for “AUAUCAUACCAAGGAUAUUUAGGAUUUGUGUAGACAUGAGGAUCACCCAUGUGGCGUUAGUCACGGGAGAAGGUGGUAUGAUAU”, the “apparent Kd” value reads like this: under setting [1], 622 nM; under setting [2], 105 nM.

On to “CGAUAACAUAGUUAUCCGUAACGGACAUGAGGAUCACCCAUGUAGGAUAUGUUACUCCACGAGUAACAGAAGGACAUGAGUCUU”, for which the “apparent Kd” value reads like this: under setting [3], 19.3 nM; under setting [4], 95.7 nM.

In the case of “ACAUGAGGAUCACCCAUGUAAAAUUAAGAAGGUAGAUACUUGAGGAUCACCCAUGUACAUGGGACUAAGGAUAUUAUAAUAAUU”, the “apparent Kd” value reads like this: under setting [1], 55.7 nM; under setting [2], 49.1 nM.

Regarding “UGAUAGGACAGAGGAUAUACAGAUAGGAUCUACUAUCAAACAUUCCUGACAUGAGGAUCACCCAUGUAGAAGGCUGUCCUAUCU”, the “apparent Kd” value by setting is: under setting [3], 21.9 nM; under setting [4], 72.8 nM.

Consider “GCGAUGUCAGGAUAUGUGUAAAGAAUAAAACAAAUAACAACACAGAAGGGACAUGAGGAUCACCCAUGUUACGC”, for which the “apparent Kd” value by setting is: under setting [3], 30.1 nM; under setting [4], 37.2 nM.

Take “AAGAAGUUAGGAUAUGCAUGGCGGGACUUGCGUCGUGGCGUGCAGAAGGAACAUGAGGAUCACCCAUGUAAAGA”: the “apparent Kd” value under setting [3] was determined as 29.1 nM and the “apparent Kd” value under setting [4] was determined as 18.3 nM.

“UUUAGUAUCUAGGAUAUCUAGUACAUAGUAUCUAGAGAAGGAGAUACAUGAGGAUCACCCAUGUUCUGUGAUCU”: the “apparent Kd” value reads like this: under setting [3], 210 nM; under setting [4], 36.4 nM.

As for “AGCUAGUCAGGAUAUACGAGAACGAACGAAGCAGUGAAGGGACAUGAGGAUCACCCAUGUAGAAGGGACUAGCA”, the “apparent Kd” value was 36 nM under setting [3] and 82.6 nM under setting [4].

Consider “GCCUUACCGGUCAGGAUAUACAUUUGUCACUCCUUGUAGAAGGGACAUGAGGAUCACCCAUGUACAUUACAUUC”, for which the “apparent Kd” value runs as follows: under setting [3], 29 nM; under setting [4], 28.6 nM.

Regarding “GUCAGCUCGUGAGGAUAUACAACACUGCUUUGGCAGUGUAUUAAGAUCACAUGAGGAUCACCCAUGUAGAAGGCACGAGCUGAU”, the “apparent Kd” value stood at 13.2 nM under setting [3] and 228 nM under setting [4].

For “CUGUAGAUAUCAGGAUAUCUAUUUCCUACAUGAGGAUCACCCAUGUAGGUGAUCACCCAAGUAAAGGAGAAGGGAUAUCUAUAG”, the “apparent Kd” value turned out to be 65 nM under setting [1] and 23.2 nM under setting [2].

Take “CAUUAAUUCAUUAUAGUUAUUAUACAGGAUAUGUUACAUGAGGAUCACCCAUGUUAUCAUGGUAAACAGAAGGGUAUAUAAAGU”: the “apparent Kd” value is 33.5 nM under setting [3] and 57.5 nM under setting [4].

In the case of “CUUUAGCUAGGAUAUACAUGAGGAUCACCCAUGUUAGCGGUCAAUUGGGCCGCGGGUUGUAGAAGGAGCAUUAA”, the “apparent Kd” value reads like this: under setting [3], 32.5 nM; under setting [4], 53.4 nM.

As to “CCUGCACAUGAGGAUCACCCAUGUCAGGAUAUCUCGCCGCGAAGAGCAACACGGUAUUAGAGAAGGGACACGGG”, the “apparent Kd” value under setting [3] came out at 28.1 nM and the “apparent Kd” value under setting [4] came out at 36.5 nM.

In the case of “CCCAAACUUGGGCUUGGUGGUGCAUAGGAUAUGCUUGAACAUGAGGAUCACCCAUGUACAACUGUGCAGAAGGGUGCAGGGCAA”, the “apparent Kd” value is 40.9 nM under setting [1] and 18.6 nM under setting [2].

Take “ACAUACAUUCGAGGAUAUCGGUGAUAAAUUUUACGAGAAGGCGAUUUACGGCAUAAUGCUGUAGACAUGAGGAUCACCCAUGUA”: the “apparent Kd” value reads like this: under setting [1], 71.5 nM; under setting [2], 39.2 nM.

Take “AAUUCGCGAGGAUAUACAUGAGGAUCACCCAUGUGUGUACGCAUGCACUUCAUAGGUUGUAGAAGGCGUGAGAU”: the “apparent Kd” value by setting is: under setting [3], 19.7 nM; under setting [4], 29.4 nM.

As for “AAAACAUGAGGAUCACCCAUGUAUAGAGCGGUUAAUAAAGGUGAGGAUAUACUAAAUUUUAUAUAGUAGAAGGCACUGGGUACU”, the “apparent Kd” value reads like this: under setting [1], 26.7 nM; under setting [2], 30.5 nM.

For the sequence “GCACAUUUGUAAGGAUAUACAACAUGAGGAUCACCCAUGUGUUGGAAUUUAGUAGAAGGUACAGACAUGAGUAUCACUUUUGUA”, the “apparent Kd” value under setting [1] came to 72.7 nM and the “apparent Kd” value under setting [2] amounted to 51.9 nM.

With “ACAAGAUCAGGAUAUACAUGAGGAUCACCCAUGUUUAUCAAAAAAGGGCUUUCUUAAUGUAGAAGGGAUCUUGU”, the “apparent Kd” value is 84.5 nM under setting [3] and 64.1 nM under setting [4].

For the origin of these results see the EternaBench riboswitch data.
